# Measurements from ChEMBL document CHEMBL1149639, “Anti-tumor agents 255: novel glycyrrhetinic acid-dehydrozingerone conjugates as cytotoxic agents” (2007).
# The source made the active and inactive calls. The calls are words filed in the database; no cut-off is given here.
# What was measured:
# Format in all cases: functional
# [1] = system: KB; assay: Cytotoxicity against human KB cells by sulforhodamine B assay; details: for EC50: read-out: ED50 (the source's name)
# Summary of the method: (§1)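 Sulforhodamine B assay after Rubinstein et al. Cells grown at 37 °C, humidified 5% CO2, in RPMI-1640 with 10% (v/v) FBS and 100 μg/mL kanamycin. Seeding density set per line to give final A562 of 1-2.5. Stocks in DMSO, final DMSO <1% (v/v). Two-day drug exposure, absorbance at 562 nm. ED50 (50% absorbance reduction vs untreated) interpolated from dose-response. Tests in duplicate.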
# [2] = system: KB-VIN; assay: (§2) Cytotoxicity against human KB-VIN cells by sulforhodamine B assay; summary of the method: as §1
# [3] = system: ZR-75-1; assay: Cytotoxicity against human ZR751 cells; details: for EC50: read-out: ED50 (the source's name); summary of the method: as §1
# [4] = system: LNCaP; assay: Cytotoxicity against human LN-Cap cells; details: read-out: ED50 (the source's name); summary of the method: as §1
# [5] = system: 1A9; assay: Cytotoxicity against human 1A9 cells; details: for EC50: read-out: ED50 (the source's name); summary of the method: as §1
# [6] = system: PC-3; assay: Cytotoxicity against human PC3 cells; details: read-out: ED50 (the source's name); summary of the method: as §1
# [7] = system: DU-145; assay: Cytotoxicity against human DU145 cells; details: read-out: ED50 (the source's name); summary of the method: as §1
# [8] = system: HCT-8; assay: Cytotoxicity against human HCT8 cells; details: read-out: ED50 (the source's name); summary of the method: as §1
# [9] = system: KB; assay: Cytotoxicity against human KB cells; details: for EC50: read-out: ED50 (the source's name); summary of the method: as §1
# [10] = system: A549; assay: Cytotoxicity against human A549 cells; details: for EC50: read-out: ED50 (the source's name); summary of the method: as §1
# [11] = (§3) Cytotoxicity against human KB-VIN cells; details: KBVIN, read-out: ED50 (the source's name); summary of the method: as §1
# [12] = system: KB-VIN; assay: as §3; summary of the method: as §1
# [13] = as §2; details: KBVIN, read-out: ED50 (the source's name); summary of the method: as §1
SMILES,Activity [1],Activity [2],EC50 [3] [nM],EC50 [4] [nM],EC50 [5] [nM],EC50 [6] [nM],EC50 [7] [nM],EC50 [8] [nM],EC50 [9] [nM],EC50 [10] [nM],EC50 [11] [nM],EC50 [1] [nM],Activity [3],Activity [10],Activity [9],Activity [12],Activity [5],EC50 [13] [nM]
CC1(C)CC[C@]2(C(=O)O)CC[C@]3(C)C(=CC[C@@H]4[C@@]5(C)CC[C@H](O)C(C)(C)[C@@H]5CC[C@]43C)[C@@H]2C1,inactive,inactive,–,–,–,–,–,–,–,–,–,–,–,–,–,–,–,–
COc1cccc(/C=C/C(C)=O)c1OC(=O)[C@@]1(C)CC[C@]2(C)CC[C@]3(C)C(=CC(=O)[C@@H]4[C@@]5(C)CC[C@H](O)C(C)(C)[C@@H]5CC[C@]43C)[C@@H]2C1,–,–,3000,2800,800,1100,3600,1900,800,2200,2800,–,–,–,–,–,–,–
COc1cc(/C=C/C(C)=O)ccc1OC(=O)[C@]12CC[C@@H](C)[C@H](C)[C@H]1C1=CC[C@@H]3[C@@]4(C)CC[C@H](O)C(C)(C)[C@@H]4CC[C@@]3(C)[C@]1(C)CC2,–,inactive,–,–,–,–,–,–,–,–,–,10500,–,–,–,–,–,–
CC1(C)[C@@H](O)CC[C@]2(C)[C@H]3C(=O)C=C4[C@@H]5C[C@@](C)(C(=O)O)CC[C@]5(C)CC[C@@]4(C)[C@]3(C)CC[C@@H]12 [ENOXOLONE],inactive,inactive,–,> 21000,> 21000,> 21000,> 21000,19500,> 21000,–,> 21000,–,inactive,inactive,–,–,–,–
CCOc1cccc(/C=C/C(C)=O)c1OC(=O)[C@@]1(C)CC[C@]2(C)CC[C@]3(C)C(=CC(=O)[C@@H]4[C@@]5(C)CC[C@H](O)C(C)(C)[C@@H]5CC[C@]43C)[C@@H]2C1,–,–,8800,6800,1800,3500,> 15000,4900,2900,3000,13200,–,–,–,–,–,–,–
COc1cc(/C=C/C(=O)c2ccccc2)ccc1OC(=O)[C@@]1(C)CC[C@]2(C)CC[C@]3(C)C(=CC(=O)[C@@H]4[C@@]5(C)CC[C@H](O)C(C)(C)[C@@H]5CC[C@]43C)[C@@H]2C1,–,–,–,> 14000,> 14000,> 14000,> 14000,> 14000,–,> 14000,–,–,inactive,–,inactive,inactive,–,–
COc1ccc(/C=C/C(=O)c2ccccc2)cc1OC(=O)[C@@]1(C)CC[C@]2(C)CC[C@]3(C)C(=CC(=O)[C@@H]4[C@@]5(C)CC[C@H](O)C(C)(C)[C@@H]5CC[C@]43C)[C@@H]2C1,–,–,–,14100,> 14000,14100,> 14000,> 14000,–,–,–,–,inactive,inactive,inactive,inactive,–,–
CCOc1cc(/C=C/C(C)=O)ccc1OC(=O)[C@@]1(C)CC[C@]2(C)CC[C@]3(C)C(=CC(=O)[C@@H]4[C@@]5(C)CC[C@H](O)C(C)(C)[C@@H]5CC[C@]43C)[C@@H]2C1,–,–,5200,1100,1100,3300,5800,2700,1800,1700,1700,–,–,–,–,–,–,–
COc1ccc(/C=C/C(=O)c2ccccc2)c(OC(=O)[C@@]2(C)CC[C@]3(C)CC[C@]4(C)C(=CC(=O)[C@@H]5[C@@]6(C)CC[C@H](O)C(C)(C)[C@@H]6CC[C@]54C)[C@@H]3C2)c1,–,–,–,> 14000,–,> 14000,13000,> 14000,> 14000,–,> 14000,–,inactive,inactive,–,–,inactive,–
COc1ccc(/C=C/C(C)=O)cc1OC(=O)[C@@]1(C)CC[C@]2(C)CC[C@]3(C)C(=CC(=O)[C@@H]4[C@@]5(C)CC[C@H](O)C(C)(C)[C@@H]5CC[C@]43C)[C@@H]2C1,–,–,1900,6500,1600,2800,9900,2000,900,2800,1900,–,–,–,–,–,–,–
COc1cc(/C=C/C(C)=O)ccc1OC(=O)[C@]12CCC(C)(C)C[C@H]1C1=CC[C@@H]3[C@@]4(C)CC[C@H](O)C(C)(C)[C@@H]4CC[C@@]3(C)[C@]1(C)CC2,inactive,inactive,–,–,–,–,–,–,–,–,–,–,–,–,–,–,–,–
COc1cc(/C=C/C(C)=O)ccc1OC(=O)[C@@]1(C)CC[C@]2(C)CC[C@]3(C)C(=CC(=O)[C@@H]4[C@@]5(C)CC[C@H](O)C(C)(C)[C@@H]5CC[C@]43C)[C@@H]2C1,–,–,2800,600,900,1400,3100,1700,1600,2000,2500,1700,–,–,–,–,–,2800
COc1cc(/C=C/C(C)=O)ccc1O [DEHYDROZINGERONE],inactive,inactive,> 52000,51000,33900,> 52000,> 52000,> 52000,–,> 52000,–,–,–,–,inactive,inactive,–,–
COc1cccc2c1C(=O)c1c(O)c3c(c(O)c1C2=O)C[C@@](O)(C(=O)CO)C[C@@H]3O[C@H]1C[C@H](N)[C@H](O)[C@H](C)O1 [DOXORUBICIN],–,–,40,40,20,260,150,1200,100,180,4970,–,–,–,–,–,–,–
CC(=O)/C=C/c1cccc(F)c1OC(=O)[C@@]1(C)CC[C@]2(C)CC[C@]3(C)C(=CC(=O)[C@@H]4[C@@]5(C)CC[C@H](O)C(C)(C)[C@@H]5CC[C@]43C)[C@@H]2C1,–,–,2700,4400,1300,1600,2700,2200,3000,3200,8700,–,–,–,–,–,–,–
C[C@H]1[C@H](C)CC[C@]2(C(=O)O)CC[C@]3(C)C(=CC[C@@H]4[C@@]5(C)CC[C@H](O)C(C)(C)[C@@H]5CC[C@]43C)[C@H]12 [URSOLIC ACID],–,–,–,–,–,–,–,–,–,–,–,8300,–,–,–,–,–,8100
COc1ccc(/C=C/C(C)=O)c(OC(=O)[C@@]2(C)CC[C@]3(C)CC[C@]4(C)C(=CC(=O)[C@@H]5[C@@]6(C)CC[C@H](O)C(C)(C)[C@@H]6CC[C@]54C)[C@@H]3C2)c1,–,–,> 15000,1900,5900,7400,> 15000,2600,6200,15500,> 15000,–,–,–,–,–,–,–
COc1cccc(/C=C/C(=O)c2ccccc2)c1OC(=O)[C@@]1(C)CC[C@]2(C)CC[C@]3(C)C(=CC(=O)[C@@H]4[C@@]5(C)CC[C@H](O)C(C)(C)[C@@H]5CC[C@]43C)[C@@H]2C1,–,–,> 14000,14100,13300,14100,> 14000,> 14000,9900,> 14000,–,–,–,–,–,inactive,–,–
